Reference: ChEMBL document CHEMBL1137665, “Antistaphylococcal activity of CG400549, a new experimental FabI inhibitor, compared with that of other agents” (2007)
In brackets after ≈: the same amount, converted by molar mass.

Columns and labels:
[1] = tested on: Staphylococcus aureus; assay: Antimicrobial activity against methicillin-resistant Staphylococcus aureus 481 after single-step resistance selection by agar dilution CLSI method; assay type: functional
Method in brief: (§1)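 Single-step selection on drug-containing agar across 10 strains (2 MSSA, 8 MRSA, including VRSA and VISA). Colonies arising on confluent background growth were retested by CLSI agar dilution MIC. Resistance was defined as an MIC more than 4× the parent MIC.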

[2] = tested on: Staphylococcus aureus; assay: Antimicrobial activity against community-acquired vancomycin-intermediate Staphylococcus aureus 504 by agar dilution CLSI method; assay type: functional
Method in brief: (§2)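 CLSI agar dilution MIC against S. aureus clinical isolates. Calcium was added to the medium for daptomycin testing. Vancomycin plates were read after a full 24-h incubation.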

[3] = tested on: Staphylococcus aureus; assay: Antimicrobial activity against vancomycin-resistant Staphylococcus aureus 509 Michigan after 28 passages by multi-step resistance selection technique; assay type: functional
Method in brief: (§3)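 Multistep selection: 10 S. aureus strains (8 MRSA incl. two VRSA, two VISA; 2 MSSA) serially passaged daily at subinhibitory concentrations of each antimicrobial; MICs of mutants retested and compared with parent; clone identity versus parent confirmed by pulsed-field gel electrophoresis at study end.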

[4] = tested on: Staphylococcus aureus; assay: Antimicrobial activity against methicillin-susceptible Staphylococcus aureus 540 after 36 passages with Linezolid measured after 10 antibiotic-free subculture by multi-step resistance selection technique; assay type: functional
Method in brief: (§4)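 Mutants from multistep daily serial passage in subinhibitory drug were then subcultured daily 10 times on antibiotic-free medium. MIC was redetermined after these subcultures to assess stability. Clone identity was checked by pulsed-field gel electrophoresis.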

[5] = tested on: Staphylococcus aureus; assay: Antimicrobial activity against vancomycin-resistant Staphylococcus aureus 509 Michigan after 28 passages with Linezolid measured after 10 antibiotic-free subculture by multi-step resistance selection technique; assay type: functional
Method in brief: (§5)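 Multistep-selected mutants (daily passage at subinhibitory drug levels) then subcultured 10 times daily on antibiotic-free medium; MIC redetermined afterwards and compared with the MIC recorded at the end of selection; clone identity to parent checked by pulsed-field gel electrophoresis.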

[6] = tested on: Staphylococcus aureus; assay: Antimicrobial activity against methicillin-resistant vancomycin-intermediate Staphylococcus aureus 555 after single-step resistance selection by agar dilution CLSI method; assay type: functional; method in brief: as §1
[7] = tested on: Staphylococcus aureus; assay: Antimicrobial activity against vancomycin-intermediate Staphylococcus aureus 504 after 22 passages with Linezolid measured after 10 times antibiotic-free subculture by multi-step resistance selection technique; assay type: functional; method in brief: as §5
[8] = tested on: Staphylococcus aureus; assay: Antimicrobial activity against methicillin-susceptible Staphylococcus aureus 540 after single-step resistance selection by agar dilution CLSI method; assay type: functional; method in brief: as §1
[9] = tested on: Staphylococcus aureus; assay: Antimicrobial activity against methicillin-resistant vancomycin-intermediate Staphylococcus aureus 504 after single-step resistance selection by agar dilution CLSI method; assay type: functional; method in brief: as §1
[10] = tested on: Staphylococcus aureus; assay: Antimicrobial activity against methicillin-resistant Staphylococcus aureus 547 after 48 passages by multi-step resistance selection technique; assay type: functional
Method in brief: (§6)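 Multistep selection by daily serial passage of each strain in subinhibitory drug concentrations for the stated number of passages. Mutant MIC was then determined. Identity of mutants and parents was confirmed by pulsed-field gel electrophoresis.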

[11] = tested on: Staphylococcus aureus; assay: Antimicrobial activity against panton-valentine leukocidin-negative community-acquired methicillin-resistant Staphylococcus aureus 481 after 37 passages by multi-step resistance selection technique; assay type: functional; method in brief: as §6
[12] = tested on: Staphylococcus aureus; assay: Antimicrobial activity against vancomycin-intermediate Staphylococcus aureus 504 after 22 passages by multi-step resistance selection technique; assay type: functional
Method in brief: (§7)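 Multistep selection: S. aureus strains (MSSA and MRSA, including VISA and VRSA) were passaged serially once daily in subinhibitory concentrations of each antimicrobial. Mutant and parent identities were confirmed by pulsed-field gel electrophoresis at the end of the study. Mutant MIC stability was checked after 10 daily subcultures on antibiotic-free media.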

[13] = tested on: Staphylococcus aureus; assay: Antimicrobial activity against methicillin-resistant Staphylococcus aureus 490 after single-step resistance selection by agar dilution CLSI method; assay type: functional; method in brief: as §1
[14] = tested on: Staphylococcus aureus; assay: Antimicrobial activity against methicillin-susceptible Staphylococcus aureus 540 after 36 passages by multi-step resistance selection technique; assay type: functional; method in brief: as §6
[15] = tested on: Staphylococcus aureus; assay: Antimicrobial activity against methicillin-resistant Staphylococcus aureus 547 after 48 passages with Linezolid measured after 10 antibiotic-free subculture by multi-step resistance selection technique; assay type: functional; method in brief: as §4
[16] = tested on: Staphylococcus aureus; assay: Antimicrobial activity against methicillin-susceptible Staphylococcus aureus 543 after 15 passages by multi-step resistance selection technique; assay type: functional; method in brief: as §6
[17] = tested on: Staphylococcus aureus; assay: Antimicrobial activity against methicillin-susceptible Staphylococcus aureus 543 after single-step resistance selection by agar dilution CLSI method; assay type: functional; method in brief: as §1
[18] = tested on: Staphylococcus aureus; assay: Antimicrobial activity against panton-valentine leukocidin-positive community-acquired methicillin-resistant Staphylococcus aureus 490 after 22 passages by multi-step resistance selection technique; assay type: functional; method in brief: as §3
[19] = tested on: Staphylococcus aureus; assay: Antimicrobial activity against panton-valentine leukocidin-positive community-acquired methicillin-resistant Staphylococcus aureus 490 after 22 passages with Linezolid measured after 10 antibiotic-free subculture by multi-step resistance selection technique; assay type: functional; method in brief: as §5
[20] = tested on: Staphylococcus aureus; assay: Antimicrobial activity against methicillin-resistant Staphylococcus aureus 547 after single-step resistance selection by agar dilution CLSI method; assay type: functional; method in brief: as §1
[21] = tested on: Staphylococcus aureus; assay: Antimicrobial activity against methicillin-susceptible Staphylococcus aureus 543 after 15 passages with Linezolid measured after 10 antibiotic-free subculture by multi-step resistance selection technique; assay type: functional; method in brief: as §4
[22] = tested on: Staphylococcus aureus; assay: Antimicrobial activity against vancomycin-resistant Staphylococcus aureus 510 Hershey after 50 passages by multi-step resistance selection technique; assay type: functional; method in brief: as §3
[23] = tested on: Staphylococcus aureus; assay: Antimicrobial activity against methicillin-resistant Staphylococcus aureus 525 after single-step resistance selection by agar dilution CLSI method; assay type: functional; method in brief: as §1
[24] = tested on: Staphylococcus aureus; assay: Antimicrobial activity against panton-valentine leukocidin-negative community-acquired methicillin-resistant Staphylococcus aureus 481 after 37 passages with Linezolid measured after 10 antibiotic-free subculture by multi-step resistance selection technique; assay type: functional; method in brief: as §4
[25] = tested on: Staphylococcus aureus; assay: Antimicrobial activity against methicillin-resistant Staphylococcus aureus by agar dilution CLSI method; assay type: functional; method in brief: as §2
[26] = tested on: Staphylococcus aureus; assay: Antimicrobial activity against methicillin and vancomycin-resistant Staphylococcus aureus 510 after single-step resistance selection by agar dilution CLSI method; assay type: functional; method in brief: as §1
[27] = tested on: Staphylococcus aureus; assay: Antimicrobial activity against methicillin and vancomycin-resistant Staphylococcus aureus 509 after single-step resistance selection by agar dilution CLSI method; assay type: functional; method in brief: as §1
[28] = tested on: Staphylococcus aureus; assay: Antimicrobial activity against methicillin-susceptible Staphylococcus aureus by agar dilution CLSI method; assay type: functional; method in brief: as §2
[29] = tested on: Staphylococcus aureus; assay: microbe, parasite or virus in culture; settings: 525
[30] = tested on: Staphylococcus aureus; assay: Antimicrobial activity against vancomycin-intermediate Staphylococcus aureus 555 Hershey after 50 passages by multi-step resistance selection technique; assay type: functional; method in brief: as §3
[31] = tested on: Staphylococcus aureus; assay: microbe, parasite or virus in culture; settings: 547
[32] = tested on: Staphylococcus aureus; assay: Antimicrobial activity against vancomycin-intermediate Staphylococcus aureus 504 after 50 passages by multi-step resistance selection technique; assay type: functional; method in brief: as §7
[33] = tested on: Staphylococcus aureus; assay: microbe, parasite or virus in culture; settings: 481
[34] = tested on: Staphylococcus aureus; assay: Antimicrobial activity against panton-valentine leukocidin-positive community-acquired methicillin-resistant Staphylococcus aureus 490 after 50 passages by multi-step resistance selection technique
[35] = tested on: Staphylococcus aureus; assay: Antimicrobial activity against vancomycin-resistant Staphylococcus aureus 509 Michigan by agar dilution CLSI method; assay type: functional
Method in brief: (§8)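 Agar dilution MIC per CLSI methodology; calcium supplemented for daptomycin testing; vancomycin plates read after a full 24-h incubation.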

[36] = tested on: Staphylococcus aureus; assay: Antimicrobial activity against vancomycin-intermediate Staphylococcus aureus 555 Hershey by agar dilution CLSI method; assay type: functional; method in brief: as §8
[37] = tested on: Staphylococcus aureus; assay: Antimicrobial activity against vancomycin-intermediate Staphylococcus aureus 555 Hershey after 14 passages with CG400549 measured after 10 antibiotic-free subculture by multi-step resistance selection technique; assay type: functional; method in brief: as §5
[38] = tested on: Staphylococcus aureus; assay: Antimicrobial activity against vancomycin-resistant Staphylococcus aureus 509 Michigan after 20 passages with daptomycin measured after 10 antibiotic-free subculture by multi-step resistance selection technique; assay type: functional; method in brief: as §5
[39] = tested on: Staphylococcus aureus; assay: Antimicrobial activity against methicillin-susceptible Staphylococcus aureus 540 after 50 passages by multi-step resistance selection technique
[40] = tested on: Staphylococcus aureus; assay: Antimicrobial activity against vancomycin-resistant Staphylococcus aureus 510 Hershey after 14 passages with CG400549 measured after 10 antibiotic-free subculture by multi-step resistance selection technique; assay type: functional; method in brief: as §5
[41] = tested on: Staphylococcus aureus; assay: Antimicrobial activity against vancomycin-resistant Staphylococcus aureus 509 Michigan after 14 passages with CG400549 measured after 10 antibiotic-free subculture by multi-step resistance selection technique; assay type: functional; method in brief: as §5
[42] = tested on: Staphylococcus aureus; assay: microbe, parasite or virus in culture; settings: 543
[43] = tested on: Staphylococcus aureus; assay: Antimicrobial activity against vancomycin-resistant Staphylococcus aureus 510 Hershey by agar dilution CLSI method; assay type: functional; method in brief: as §8

Structure (SMILES): CC(=O)NC[C@H]1CN(c2ccc(N3CCOCC3)c(F)c2)C(=O)O1 [LINEZOLID]
- MIC [1]: 0.5 mg/L (≈ 1.48 µM)
- MIC [2]: 1 mg/L (≈ 2.96 µM)
- MIC [3]: 16 mg/L (≈ 47.4 µM)
- MIC [4]: 16 mg/L (≈ 47.4 µM)
- MIC [5]: 32 mg/L (≈ 94.9 µM)
- MIC [6]: 0.5 mg/L (≈ 1.48 µM)
- MIC [7]: 8 mg/L (≈ 23.7 µM)
- MIC [8]: 0.5 mg/L (≈ 1.48 µM)
- MIC [9]: 0.5 mg/L (≈ 1.48 µM)
- MIC [10]: 32 mg/L (≈ 94.9 µM)
- MIC [11]: 32 mg/L (≈ 94.9 µM)
- MIC [12]: 8 mg/L (≈ 23.7 µM)
- MIC [13]: 0.5 mg/L (≈ 1.48 µM)
- MIC [14]: 32 mg/L (≈ 94.9 µM)
- MIC [15]: 32 mg/L (≈ 94.9 µM)
- MIC [16]: 32 mg/L (≈ 94.9 µM)
- MIC [17]: 0.5 mg/L (≈ 1.48 µM)
- MIC [18]: 32 mg/L (≈ 94.9 µM)
- MIC [19]: 32 mg/L (≈ 94.9 µM)
- MIC [20]: 0.5 mg/L (≈ 1.48 µM)
- MIC [21]: 32 mg/L (≈ 94.9 µM)
- MIC [22]: 16 mg/L (≈ 47.4 µM)
- MIC [23]: 0.5 mg/L (≈ 1.48 µM)
- MIC [24]: 32 mg/L (≈ 94.9 µM)
- MIC50 [25]: 1 mg/L (≈ 2.96 µM)
- MIC90 [25]: 2 mg/L (≈ 5.93 µM)
- MIC [26]: 0.5 mg/L (≈ 1.48 µM)
- MIC [27]: 0.5 mg/L (≈ 1.48 µM)
- MIC50 [28]: 1 mg/L (≈ 2.96 µM)
- MIC90 [28]: 2 mg/L (≈ 5.93 µM)

Structure (SMILES): CN[C@H](CC(C)C)C(=O)N[C@H]1C(=O)N[C@@H](CC(N)=O)C(=O)N[C@H]2C(=O)N[C@H]3C(=O)N[C@H](C(=O)N[C@H](C(=O)O)c4cc(O)cc(O)c4-c4cc3ccc4O)[C@H](O)c3ccc(c(Cl)c3)Oc3cc2cc(c3O[C@@H]2O[C@H](CO)[C@@H](O)[C@H](O)[C@H]2O[C@H]2C[C@](C)(N)[C@H](O)[C@H](C)O2)Oc2ccc(cc2Cl)[C@H]1O [VANCOMYCIN]
- MIC [2]: 8 mg/L (≈ 5.52 µM)
- MIC [29]: 8 mg/L (≈ 5.52 µM)
- MIC [5]: > 64 mg/L
- MIC [7]: 8 mg/L (≈ 5.52 µM)
- MIC [30]: 8 mg/L (≈ 5.52 µM)
- MIC [31]: 8 mg/L (≈ 5.52 µM)
- MIC [32]: 8 mg/L (≈ 5.52 µM)
- MIC [33]: 8 mg/L (≈ 5.52 µM)
- MIC [34]: 8 mg/L (≈ 5.52 µM)
- MIC [35]: > 64 mg/L
- MIC [36]: 8 mg/L (≈ 5.52 µM)
- MIC [37]: 8 mg/L (≈ 5.52 µM)
- MIC [38]: 32 mg/L (≈ 22.1 µM)
- MIC [39]: 8 mg/L (≈ 5.52 µM)
- MIC [40]: 16 mg/L (≈ 11 µM)
- MIC [41]: 16 mg/L (≈ 11 µM)
- MIC [42]: 8 mg/L (≈ 5.52 µM)
- MIC [43]: 64 mg/L (≈ 44.2 µM)
- MIC50 [25]: 1 mg/L (≈ 0.69 µM)
- MIC90 [25]: 2 mg/L (≈ 1.38 µM)
- MIC50 [28]: 1 mg/L (≈ 0.69 µM)
- MIC90 [28]: 2 mg/L (≈ 1.38 µM)
